According to ChEMBL document CHEMBL4325837, “Discovery of novel NO-releasing celastrol derivatives with Hsp90 inhibition and cytotoxic activities” (Eur J Med Chem, 2018):
pIC50: −log10 of the molar value. Activity calls are given as the source filed them. No cut-off for these calls is given here.

Columns and labels:
A549 [1] = assay: Cell cycle arrest in human A549 cells assessed as accumulation at G1 phase at 0.2 uM by after 24 hrs by RNase A/propidium iodide staining-based flow cytometric analysis (reference value: 46.97%); assay type: functional
[2] = target: T1, Heat shock protein HSP90 (Homo sapiens) (UniProt P07900+P08238); assay: Inhibition of HSP90 in human A549 cells assessed as decrease in Akt phosphorylation at 0.5 to 2.5 uM after 24 hrs by Western blot analysis; assay type: cell-based
Outline: (§1)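 A549 cells (5 × 10⁵ per 6 cm dish) were grown 24 h, then treated for 24 h. Cells were lysed and the lysate spun at 10,000 g for 20 min at 4 °C. Protein was adjusted to 3 mg/ml by BCA and run on 10% SDS-PAGE. Blots were probed with monoclonal antibodies for Cdk4, Hsp90, p-Akt and Akt, with β-actin as internal control.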

A549 [3] = assay: Induction of apoptosis in human A549 cells assessed as late apoptotic cells at 0.3 uM after 48 hrs by Annexin V-FITC/propidium iodide staining-based flow cytometric analysis (reference value: 0.4%); assay type: functional
Outline: (§2)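 A549 cells (4 × 10⁵ per 6 cm dish) were grown 24 h, then treated for 48 h. Cells were harvested, washed twice with cold PBS and resuspended in 250 μL binding buffer with 2.5 μL PI and 2.5 μL Annexin V-FITC. After 15 min at room temperature in the dark, they were analysed by flow cytometry for early and late apoptotic fractions.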

A549 [4] = assay: Induction of apoptosis in human A549 cells assessed as chromatin condensation at 0.3 to 1.2 uM after 48 hrs by Hoechst 33342 staining based fluorescent microscopic method; assay type: functional, cell-based
Outline: (§3)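 A549 cells (4 × 10⁵ per 6 cm dish) were grown 24 h, then treated for 48 h. Cells were washed twice with PBS, stained with Hoechst 33342 (10 µg/ml) for 5 min at room temperature in the dark, and examined by fluorescence microscopy for chromatin condensation and nuclear fragmentation.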

[5] = target: T1, Heat shock protein HSP90 (Homo sapiens); assay: Inhibition of HSP90 in human A549 cells assessed as decrease in CDK4 protein expression at 0.5 to 2.5 uM after 24 hrs by Western blot analysis; assay type: cell-based; outline: as §1
HOS = assay: Antiproliferative activity against human HOS cells after 48 hrs by MTT assay; assay type: functional, cell-based
Outline: (§4)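 MTT assay. Cells were seeded at 5.0 × 10⁴ cells/ml in 100 μL per well and grown 24 h. They were then exposed to a range of concentrations for 48 h. MTT (5 mg/ml) was added for 4 h, the supernatant was removed and DMSO was added. OD was read at 570 nm. Assays were run in triplicate and IC50 is reported as mean ± SD, n = 3.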

A549 [6] = assay: Induction of apoptosis in human A549 cells assessed as necrotic cells at 1.2 uM after 48 hrs by Annexin V-FITC/propidium iodide staining-based flow cytometric analysis (reference value: 0.6%); assay type: functional
A549 [7] = assay: Cell cycle arrest in human A549 cells assessed as accumulation at S phase at 0.8 uM by after 24 hrs by RNase A/propidium iodide staining-based flow cytometric analysis (reference value: 28.11%); assay type: functional
HepG2 = assay: Antiproliferative activity against human HepG2 cells after 48 hrs by MTT assay; assay type: functional, cell-based; settings: HepG2, 48 h; outline: as §4
A549 [8] = assay: Induction of apoptosis in human A549 cells assessed as early apoptotic cells at 1.2 uM after 48 hrs by Annexin V-FITC/propidium iodide staining-based flow cytometric analysis (reference value: 0.5%); assay type: functional
A549 [9] = assay: Cell cycle arrest in human A549 cells assessed as accumulation at S phase at 0.4 uM by after 24 hrs by RNase A/propidium iodide staining-based flow cytometric analysis (reference value: 28.11%); assay type: functional
A549 [10] = assay: Cell cycle arrest in human A549 cells assessed as accumulation at G2 phase at 0.8 uM by after 24 hrs by RNase A/propidium iodide staining-based flow cytometric analysis (reference value: 24.84%); assay type: functional
A549 [11] = assay: Cell cycle arrest in human A549 cells assessed as accumulation at G1 phase at 0.8 uM by after 24 hrs by RNase A/propidium iodide staining-based flow cytometric analysis (reference value: 46.97%); assay type: functional
A549 [12] = assay: Induction of apoptosis in human A549 cells assessed as early apoptotic cells at 0.6 uM after 48 hrs by Annexin V-FITC/propidium iodide staining-based flow cytometric analysis (reference value: 0.5%); assay type: functional; outline: as §2
A549 [13] = assay: Induction of apoptosis in human A549 cells assessed as necrotic cells at 0.3 uM after 48 hrs by Annexin V-FITC/propidium iodide staining-based flow cytometric analysis (reference value: 0.6%); assay type: functional; outline: as §2
[14] = Drug metabolism in human A549 cells assessed as nitric oxide release at 4 uM measured up to 24 hrs; assay type: ADME, cell-based; settings: a549, 24 h
Outline: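 A549 cells were seeded at 5.0 × 10⁴ cells/ml in 100 μL wells and grown 24 h at 37 °C. Hybrids were added at 4 μM for varying times, with 24 h used for the full set. NO was measured with a Nitrate/Nitrite assay kit against a standard curve, reading OD at 550 nm. Values are the mean of three independent experiments.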

A549 [15] = assay: Antiproliferative activity against human A549 cells after 48 hrs by MTT assay; assay type: functional, cell-based; settings: A549, 48 h; outline: as §4
A549 [16] = assay: Induction of apoptosis in human A549 cells assessed as nuclear fragmentation at 0.3 to 1.2 uM after 48 hrs by Hoechst 33342 staining based fluorescent microscopic method; assay type: functional, cell-based; outline: as §3
A549 [17] = assay: Induction of apoptosis in human A549 cells assessed as late apoptotic cells at 0.6 uM after 48 hrs by Annexin V-FITC/propidium iodide staining-based flow cytometric analysis (reference value: 0.4%); assay type: functional; outline: as §2
A549 [18] = assay: Induction of apoptosis in human A549 cells assessed as early apoptotic cells at 0.3 uM after 48 hrs by Annexin V-FITC/propidium iodide staining-based flow cytometric analysis (reference value: 0.5%); assay type: functional; outline: as §2
A549 [19] = assay: Induction of apoptosis in human A549 cells assessed as viable cells at 1.2 uM after 48 hrs by Annexin V-FITC/propidium iodide staining-based flow cytometric analysis (reference value: 98.5%); assay type: functional; settings: A549, 48 h, read-out: Activity
A549 [20] = assay: Induction of apoptosis in human A549 cells assessed as viable cells at 0.3 uM after 48 hrs by Annexin V-FITC/propidium iodide staining-based flow cytometric analysis (reference value: 98.5%); assay type: functional; settings: A549, 48 h, read-out: Activity; outline: as §2
MCF7 = assay: Antiproliferative activity against human MCF7 cells after 48 hrs by MTT assay; assay type: functional, cell-based; settings: MCF7, 48 h; outline: as §4
A549 [21] = assay: Cell cycle arrest in human A549 cells assessed as accumulation at S phase at 0.2 uM by after 24 hrs by RNase A/propidium iodide staining-based flow cytometric analysis (reference value: 28.11%); assay type: functional
A549 [22] = assay: Induction of apoptosis in human A549 cells assessed as late apoptotic cells at 1.2 uM after 48 hrs by Annexin V-FITC/propidium iodide staining-based flow cytometric analysis (reference value: 0.4%); assay type: functional
A549 [23] = assay: Cell cycle arrest in human A549 cells assessed as accumulation at G2 phase at 0.4 uM by after 24 hrs by RNase A/propidium iodide staining-based flow cytometric analysis (reference value: 24.84%); assay type: functional
A549 [24] = assay: Cell cycle arrest in human A549 cells assessed as accumulation at G2 phase at 0.2 uM by after 24 hrs by RNase A/propidium iodide staining-based flow cytometric analysis (reference value: 24.84%); assay type: functional
A549 [25] = assay: Induction of apoptosis in human A549 cells assessed as necrotic cells at 0.6 uM after 48 hrs by Annexin V-FITC/propidium iodide staining-based flow cytometric analysis (reference value: 0.6%); assay type: functional; outline: as §2
[26] = target: T1, Heat shock protein HSP90 (Homo sapiens); assay: Inhibition of HSP90 in human A549 cells at 0.5 to 2.5 uM after 24 hrs by Western blot analysis; assay type: cell-based; outline: as §1
A549 [27] = assay: Cell cycle arrest in human A549 cells assessed as accumulation at G1 phase at 0.4 uM by after 24 hrs by RNase A/propidium iodide staining-based flow cytometric analysis (reference value: 46.97%); assay type: functional
A549 [28] = assay: Induction of apoptosis in human A549 cells after 48 hrs by Annexin V-FITC/propidium iodide staining-based flow cytometric analysis; assay type: functional, cell-based; outline: as §2
A549 [29] = assay: Induction of apoptosis in human A549 cells assessed as viable cells at 0.6 uM after 48 hrs by Annexin V-FITC/propidium iodide staining-based flow cytometric analysis (reference value: 98.5%); assay type: functional; settings: A549, 48 h, read-out: Activity; outline: as §2

CC1=C(O)C(=O)C=C2C1=CC=C1[C@@]2(C)CC[C@@]2(C)[C@@H]3C[C@](C)(C(=O)NCCCOc4no[n+]([O-])c4S(=O)(=O)c4ccccc4)CC[C@]3(C)CC[C@]12C
Activity (A549 [1]): 52.05% | inhibition [2]: Active | Activity (A549 [3]): 6.4% | Activity (A549 [4]): Active | inhibition [5]: Active | pIC50 (HOS): 6.29 | Activity (A549 [6]): 9.8% | Activity (A549 [7]): 25.48% | pIC50 (HepG2): 5.85 | Activity (A549 [8]): 12.9% | Activity (A549 [9]): 25.12% | Activity (A549 [10]): 16.59% | Activity (A549 [11]): 61.12% | Activity (A549 [12]): 9.9% | Activity (A549 [13]): 1.7% | Drug metabolism [14]: Metabolite_Detected | pIC50 (A549 [15]): 6.32 to 6.37 | Activity (A549 [16]): Active | Activity (A549 [17]): 20% | Activity (A549 [18]): 3.1% | viability at 1.2 µM (A549 [19]): 46.3% | viability at 0.3 µM (A549 [20]): 88.8% | pIC50 (MCF7): 6.11 | Activity (A549 [21]): 27.71% | Activity (A549 [22]): 31% | Activity (A549 [23]): 18.38% | Activity (A549 [24]): 21.12% | Activity (A549 [25]): 5.3% | inhibition [26]: inactive | Activity (A549 [27]): 56.36% | Activity (A549 [28]): Dose-dependent effect | viability at 0.6 µM (A549 [29]): 64.8%
